# How the values were obtained:
# [1] = test system: Pseudomonas aeruginosa; test: Microbiostatic activity against Pseudomonas aeruginosa ATCC 9027 after 24 hrs by turbidimetric method; assay type: functional; conditions: ATCC 9027, 24 h
# Method in brief: (§1)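 Exponential-phase bacteria are grown overnight on TSA, then overnight at 30 °C in M9G (pH 7.0). Suspension is adjusted to OD660 0.05 (about 5·10^6–5·10^7 cfu/mL), verified by plate count. Automated serial dilutions of agent in deionised water are inoculated and incubated 24 h at 30 °C. MIC is the first concentration without turbidity.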
# [2] = test system: Aspergillus niger; test: Microbiostatic activity against Aspergillus niger ATCC 6275 after 72 hrs by turbidimetric method; assay type: functional; conditions: ATCC 6275, 72 h
# Method in brief: (§2)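 Turbidimetric broth microdilution: automated serial dilutions of agent in sterile deionised water, then inoculation. Spores come from 5–7 day SDA cultures at 25 °C, harvested in M9G (pH 5.0) and gauze-filtered to remove mycelium. Inoculum is set to 5·10^6–5·10^7 spores/mL by counting cell. Incubation is 72 h at 25 °C. MIC is the first concentration with no turbidity.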
# [3] = test system: Pseudomonas aeruginosa; test: Microbicidal activity against Pseudomonas aeruginosa ATCC 9027 after 5 days by microtiter plate method; assay type: functional; conditions: ATCC 9027, 120 h
# Method in brief: (§3)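 Bacterial MIC microtiter plates are held 5 days. For each of the three concentrations above the MIC, 100 µL is plated on TSA or SDA plates. MLC is the first concentration showing no growth after subculture.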
# [4] = Critical micelle concentration by conductimetry; assay type: physicochemical
# [5] = test system: Staphylococcus aureus; test: Microbiostatic activity against Staphylococcus aureus ATCC 6538 after 24 hrs by turbidimetric method; assay type: functional; conditions: ATCC 6538, 24 h; method in brief: as §1
# [6] = test system: Aspergillus niger; test: Microbicidal activity against Aspergillus niger ATCC 6275 after 7 days by microtiter plate method; assay type: functional; conditions: ATCC 6275, 168 h
# Method in brief: (§4)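 Fungal MIC microplates are kept 7 days. 100 µL from each of the three concentrations above the MIC is subcultured onto agent-free TSA or SDA plates. MLC is the lowest concentration giving no growth.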
# [7] = test system: Candida albicans; test: Microbicidal activity against Candida albicans ATCC 10231 after 7 days by microtiter plate method; assay type: functional; conditions: ATCC 10231, 168 h; method in brief: as §4
# [8] = test system: Staphylococcus aureus; test: Microbicidal activity against Staphylococcus aureus ATCC 6538 after 5 days by microtiter plate method; assay type: functional; conditions: ATCC 6538, 120 h; method in brief: as §3
# [9] = test system: Candida albicans; test: Microbiostatic activity against Candida albicans ATCC 10231 after 72 hrs by turbidimetric method; assay type: functional; conditions: ATCC 10231, 72 h; method in brief: as §2
Compound,MIC [1],MIC [2],CMC [4],MIC [5],MIC [9],MLC [3],MLC [6],MLC [7],MLC [8]
C=CC(=O)OCCCCCCCCCCC[N+](C)(C)CCCCCCCCCCCCCC.[Br-],44.8 µM,24.9 µM,4.68 ×10⁻⁴ mol/L,104 µM,16.8 µM,103 µM,24.9 µM,16.8 µM,164 µM
C=CC(=O)OCCCCCCCCCCC[N+](C)(C)CCCCCCCCCCCCCCCC.[Br-],132 µM,31.4 µM,1.66 ×10⁻⁴ mol/L,209 µM,27.1 µM,317 µM,40.4 µM,40.4 µM,274 µM
C=CC(=O)OCC[N+](C)(C)CCCCCCCCCCCC.[Br-],71.1 µM,63.8 µM,6.45 mM,71.1 µM,63.8 µM,71.1 µM,63.8 µM,63.8 µM,71.1 µM
C=CC(=O)OCC[N+](C)(C)Cc1ccccc1.[Br-],> 2000 µM,507 µM,4.6 ×10⁻² mol/L,> 2000 µM,> 2000 µM,> 2000 µM,600 µM,> 2000 µM,> 2000 µM
C=CC(=O)OCCCCCCCCCCC[N+](C)(C)CCCCCCCCCCCC.[Br-],58.4 µM,14.8 µM,9.66 ×10⁻⁴ mol/L,34.7 µM,14.8 µM,64.7 µM,14.8 µM,15.4 µM,34.7 µM

# Continued, in another order:
MIC [1],MIC [2],CMC [4],MIC [5],MIC [9],Compound,MLC [3],MLC [6],MLC [7],MLC [8]
356 µM,175 µM,1.16 ×10⁻² mol/L,356 µM,278 µM,C=CC(=O)OCC[N+](C)(C)CCCCCCCCCC.[Br-],416 µM,280 µM,359 µM,359 µM
237 µM,237 µM,1.95 mM,275 µM,24 µM,C=CC(=O)OCC[N+](C)(C)CCCCCCCCCCCCCCCC.[Br-],283 µM,283 µM,24.7 µM,283 µM
112 µM,178 µM,2.99 mM,178 µM,18.1 µM,C=CC(=O)OCC[N+](C)(C)CCCCCCCCCCCCCC.[Br-],114 µM,232 µM,18.4 µM,232 µM
79.9 µM,19 µM,2.79 mM,64.8 µM,19 µM,C=CC(=O)OCCCCCCCCCCC[N+](C)(C)CCCCCCCCCC.[Br-],188 µM,19.3 µM,30.4 µM,72.6 µM
154 µM,154 µM,3.34 ×10⁻² mol/L,244 µM,154 µM,C=CC(=O)OCCCCCCCCCCC[N+](C)(C)Cc1ccccc1.[Br-],447 µM,238 µM,447 µM,306 µM
